Data from the M2OR odorant receptor database.

Biological target: T1, OR1A2 (Homo sapiens) (UniProt Q9Y585)
T1 sequence (whole entry): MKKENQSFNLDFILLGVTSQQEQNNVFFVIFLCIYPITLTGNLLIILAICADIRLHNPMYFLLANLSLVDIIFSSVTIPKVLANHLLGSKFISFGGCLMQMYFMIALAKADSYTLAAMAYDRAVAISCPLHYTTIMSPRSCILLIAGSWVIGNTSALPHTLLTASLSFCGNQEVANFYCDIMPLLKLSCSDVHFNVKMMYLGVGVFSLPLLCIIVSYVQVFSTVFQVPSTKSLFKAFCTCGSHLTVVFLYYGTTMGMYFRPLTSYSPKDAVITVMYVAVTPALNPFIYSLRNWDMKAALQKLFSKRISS
Conditions: stereoisomer not certain
Summary of the method: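 Transient luciferase assays in mammalian cell lines were common, though methods varied by source. The values come from published papers and their supplementary material, with extra details from the original authors when needed. Responsive refers to a measured signal the original authors judged statistically different from baseline, and non-responsive (inactive) to the remainder.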
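Note: active if original authors judged signal statistically different from baseline.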

Row | SMILES | odorant receptor agonist call
1 | CCCCC=CC=CC=O | inactive
2 | CCCCCCCC=CC=CC=O | inactive
3 | CCCC(C)C=O (stereo unspecified) | inactive
4 | CSCCC=O | inactive
5 | CC(=O)C=CC1C(C)=CCCC1(C)C (stereo unspecified) | active
6 | Cc1cnccn1 | inactive
7 | CC(=O)OCCC(C)C | inactive
8 | CC(C)=CCCC(C)CC(=O)O (stereo unspecified) | inactive
9 | CCCCCC=CC=CC=O | active
10 | COc1ccccc1 | inactive
11 | O=C([O-])CCC(=O)[O-].[H+].[H+] | inactive
12 | CCCCCC=O | inactive
13 | O=C([O-])CCCCC(=O)[O-].[H+].[H+] | inactive
14 | CCCCCCCCC(=O)O | inactive
15 | C=C(C)C1CC=C(C)CC1 (stereo unspecified) | active
16 | Cc1nccnc1C | inactive
17 | CCC=CCCCCCC=O | active
18 | CCCCCCO | inactive

Row | SMILES | odorant receptor agonist call
19 | CCCCCC(S)C(C)CO (stereo unspecified) | inactive
20 | CC=CC(=O)C1=C(C)CCCC1(C)C | inactive
21 | CCCCCCCO | inactive
22 | CCCCC(=O)O | inactive
23 | CC(CO)CS (stereo unspecified) | inactive
24 | CCC=CCCC=CC=O | inactive
25 | CC(=O)CCc1ccc(O)cc1 | inactive
26 | CSCCCO | inactive
27 | C=CC(C)(O)CCC=C(C)CCC=C(C)C (stereo unspecified) | active
28 | CC(=O)C=CC1=C(C)CCCC1(C)C | active
29 | CCc1nccnc1CC | inactive
30 | C=CC(O)CCCCC (stereo unspecified) | inactive
31 | CCCCCCCCO | active
32 | CCCCCC=CCCC=O | active
33 | CC(=O)c1c(C)c([N+](=O)[O-])c(C(C)(C)C)c([N+](=O)[O-])c1C | inactive
34 | CCC(S)C(C)CO (stereo unspecified) | inactive
35 | CCc1cnccn1 | inactive
36 | CC(C)C12CCC(C)(CC1)O2 | inactive
